proKLK7 act – activators of human kallikrein-7 zymogen; P49862; purified proKLK7, EDANS-DABCYL substrate fluorescence; 100% is mature enzyme control, 0% vehicle; activation, % at 7 µM; 370,000 tested, 0.9% active;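 active means activation above the mean of all tested compounds plus 3 SD, computed per campaign excluding outliers beyond control limits, cut at about 13% in these data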
Target sequence (P49862 whole entry, looked up): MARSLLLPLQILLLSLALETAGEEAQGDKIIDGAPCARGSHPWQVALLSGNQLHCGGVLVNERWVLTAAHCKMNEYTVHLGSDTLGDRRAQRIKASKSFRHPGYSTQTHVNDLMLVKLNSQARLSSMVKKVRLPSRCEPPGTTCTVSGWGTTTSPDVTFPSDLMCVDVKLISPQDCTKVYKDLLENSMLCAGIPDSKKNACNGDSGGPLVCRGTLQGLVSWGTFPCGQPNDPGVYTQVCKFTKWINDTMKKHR
RanGTP-Impb inh – disruptors of Ran-importin-beta complex formation – biochemical, FRET, CFP-Ran, YFP-importin-beta, homogeneous, primary screen; inhibition, % (no concentration beside the values); AID 2216; cell-free CFP-Ran/YFP-importin-beta FRET ratio; 300,000 tested, 1.1% active;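 active means more than half of the replicate wells show a fall in the fluorescence ratio signal beyond about 16%, limit read from the data, passing the limit was not always enough; inconclusive means exactly half of the replicate wells pass the set limit; inactive means fewer than half of replicates pass the limit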
Runt-CBFb FRET – inhibitors of human RUNX1 Runt domain binding to CBFb. Cerulean-Runt/Venus-CBFb FRET ratio 530/480, 1 h. inhibition, % at 20 µM. 220,000 tested, 0.46% active. AID 1496;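 active means inhibition over about 50% at 20 µM in the single-dose screen, limit read from the data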
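Reagent – Venus-CBFb binding partner, 100 nM · Assay system – Cerulean-tagged RUNX1 Runt domain (FRET donor) fusion protein · Input – 100 nM per protein · Incubation – two 1 h room-temperature incubations shielded from light · Measured by – FRET fluorescence · Medium – Tris buffer pH 7.5 with salts and BSA · Benchmarks – unlabeled CBFb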
MEX-5 binding – C. elegans MEX-5 TCR-2 RNA binding activity | MEX-5/FITC-TCR2 RNA binding, fluorescence polarization; active compounds read low | activity score (negative = inhibition of binding), % at 10 µM | 300,000 tested, 0.38% active | AID 1832;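 active means inhibition past about -25% in most replicates, and total fluorescence under double the plate's negative control median, limit read from the data; inconclusive means replicates evenly split on the limit, or fluorescence at least double controls; inactive means too little inhibition in most replicates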
Target sequence (Q9XUB2 whole entry, looked up): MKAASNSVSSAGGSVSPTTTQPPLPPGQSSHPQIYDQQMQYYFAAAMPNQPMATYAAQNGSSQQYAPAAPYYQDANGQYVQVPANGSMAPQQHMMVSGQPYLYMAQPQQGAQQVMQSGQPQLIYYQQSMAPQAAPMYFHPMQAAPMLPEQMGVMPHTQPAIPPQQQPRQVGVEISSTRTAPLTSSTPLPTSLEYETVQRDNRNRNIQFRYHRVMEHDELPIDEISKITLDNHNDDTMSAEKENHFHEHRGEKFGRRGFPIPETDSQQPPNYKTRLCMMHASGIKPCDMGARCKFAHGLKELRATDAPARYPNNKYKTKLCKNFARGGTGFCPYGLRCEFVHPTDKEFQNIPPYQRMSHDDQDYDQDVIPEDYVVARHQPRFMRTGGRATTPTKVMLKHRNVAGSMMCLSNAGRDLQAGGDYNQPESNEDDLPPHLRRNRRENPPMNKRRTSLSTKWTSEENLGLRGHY
Runt-SMMHC FRET – inhibitors of human RUNX1 Runt domain binding to CBFb-SMMHC | Q01196+Q13951 | Cerulean-Runt/Venus-CBFb-SMMHC FRET ratio 530/480, 1 h | inhibition, % at 20 µM | 220,000 tested, 0.74% active | AID 1434;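 active means mean inhibition across duplicate retests at 20 µM reaching about 50%, limit read from the data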;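 further: inhibitors lower the FRET ratio by blocking Runt binding to CBFb-SMMHC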
YIC counter – counter-screen: alters YIC FRET probe signal; IC50, µM; shares compounds with RanGTP-Impb inh; 1,000 tested, 40% active; Purified YIC probe, intramolecular FRET ratio YFP/CFP;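 active means fitted half-maximal inhibitory concentration no more than tenfold above the top dose tested; inconclusive means flat fit with 30 to 70% activity, or poor fit; inactive means half-maximal concentration beyond tenfold above the top dose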
Numbers stand for hits; - = inactive; ? = inconclusive; . = not tested or not shown. Rows were chosen to be rich in hits. Some 2.1% of all compounds tested hit in one or more screens of this group.

SMILES	proKLK7 act	RanGTP-Impb inh	Runt-CBFb FRET	MEX-5 binding	Runt-SMMHC FRET	YIC counter
COC(=O)c1cc2c(c3c4cc(OC)ccc4n(S(=O)(=O)c4ccc(OC)cc4)c13)C(=O)N(C)C2	-	.	.	.	.	.
O=C(NCCc1ccccc1)C1C(=O)Nc2ccccc2C(=O)N1C1CCCCC1 (centres undefined)	-	.	.	.	.	.
CCC(CC)CN1CCC(CN2C(=O)C(=O)NC[C@@H]2CC(C)C)CC1	-	.	.	.	.	.
COc1ccccc1-n1cnc2cc(NCc3cccs3)ccc21	-	?	-	-	-	.
COc1cccc(/C=C2\Oc3cc(OCC(=O)N4CCCC4)ccc3C2=O)c1OC	-	-	.	-	.	.
CN1CCN(c2ccc(S(=O)(=O)N3CCCCC3)cc2NC(=O)Cc2ccc(Cl)cc2)CC1	-	40.3	-	-	-	-
COC(=O)/C(C#N)=C/c1c(N2CCCCCC2)nc2ccccn2c1=O	-	-	.	-	.	.
COc1cc2c(Cc3ccccc3)cncc2cc1O	-	.	.	.	.	.
CC1CC(C)CN(c2cc(=O)n(Cc3ccc(F)cc3)c(=O)[nH]2)C1 (centres undefined)	-	60	-	-	-	-
O=C(C[C@H]1C/C=C\CC[C@H](Cc2ccc(F)cc2)C(=O)O[C@H](c2ccccc2)CNC1=O)N[C@H](CO)Cc1ccccc1	-	.	.	.	.	.
Oc1ccc(-c2[nH]ncc2-c2cccc3cccnc23)c(O)c1	-	17.4	-	-	-	-
CCN(CCNC(=O)C1CCN(S(=O)(=O)CC)CC1)c1ccccc1	-	-	-	-	-	.
COC(=O)C1=C(O)/C(=C\c2cc(C)n(-c3ccccc3C)c2C)N=C1C	-	19.7	-	-	-	43.9
CC(C)c1ccc(S(=O)(=O)N2CCN(C(=O)c3cccc(S(=O)(=O)N4CCOCC4)c3)CC2)cc1	-	.	.	.	.	.
COC(=O)Cn1c(=O)c2c(nc3n2CCCN3CCc2ccccc2)n(C)c1=O	-	25	.	-	.	-
CC1Cc2[nH]c(=S)[nH]c(=O)c2C(C)O1 (centres undefined)	-	.	.	.	.	.
Cc1ccc(-c2cc(-c3ccccc3)[nH]c(=S)c2C#N)cc1	-	-	-	-	-	.
CN(C)/C=C/C(=O)/C=C/c1ccc(Cl)cc1	-	22.1	-	-	-	-
O=C(NNc1c2ccccc2nc2ccccc12)c1ccc(O)cc1O	-	38.0	-	-	-	-
Cc1noc(C)c1NC(=O)Nc1ccc2c(c1)C(=O)N([C@H](C)CO)C[C@@H](C)[C@@H](CN(C)C(=O)Nc1c(C)noc1C)OCCCC[C@@H](C)O2	.	.	.	.	.	-
CC(=O)c1cccc(NC(=O)C2=CN3CCS(=O)(=O)N=C3C=C2)c1	-	.	.	.	.	.
C[C@@H]1CCCCO[C@@H](CN(C)C(=O)CCC(F)(F)F)[C@@H](C)CN([C@@H](C)CO)C(=O)c2cc(NC(=O)CCC(F)(F)F)ccc2O1	.	.	.	.	.	-
CC(C)c1ccccc1NC(=O)C1C2C=CC(C2)C1C(=O)O (centres undefined)	-	24.2	.	-	.	-
O=C(CCNC(=O)C1CCN(S(=O)(=O)c2ccccc2)CC1)NCc1cccnc1	-	.	.	.	.	.
Cc1cccc(-n2c(O)c(C=Nc3cccc(O)c3)c3ccccc3c2=O)n1	-	-	-	-	-	.
SMILES	proKLK7 act	RanGTP-Impb inh	Runt-CBFb FRET	MEX-5 binding	Runt-SMMHC FRET	YIC counter
COC(=O)c1ccc2nc(NC(=O)C(C)(C)C)sc2c1	-	20.2	-	-	-	-
CC1CN(S(=O)(=O)c2ccc(C(=O)Nc3sc4c(c3C(N)=O)CCN(C)C4)cc2)CC(C)O1 (centres undefined)	.	.	-	.	-	.
Cc1ccc(S(=O)(=O)N(C)c2ccc(C(=O)NCC(c3ccco3)N(C)C)cc2)cc1 (centres undefined)	-	.	.	.	.	.
COC(=O)C1=CN(C2CC2)C=C(C(=O)OC)C1c1ccc(C(F)(F)F)cc1	-	26	80	-	123	19
NS(=O)(=O)c1ccc(CCNC(=O)c2ccc(C#CC3(O)CCCCC3)cc2)cc1	-	?	-	-	-	.
O=C(Nc1cccc(-c2nc3ccccc3s2)c1)c1cccs1	-	25.2	-	-	-	-
OCC1(Cc2cccc(Cl)c2)CCCN(Cc2ccc3cc(F)ccc3n2)C1 (centres undefined)	-	24.3	-	-	-	-
CCCn1c(O)c(C=Nc2ccccc2)sc1=S	-	27	-	-	-	12
C[C@H]1CN([C@@H](C)CO)C(=O)CCCn2nncc2CO[C@@H]1CN(C)Cc1ccc(Cl)c(Cl)c1	-	.	.	.	.	.
CCCn1cnc2cc(NCc3ccccc3O)ccc21	-	-	.	-	.	.
COc1ccc(S(=O)(=O)N2CC=C(c3ccccc3)CC2)cc1OC	-	.	.	.	.	.
CCOC(=O)c1ccc(-c2ccc3c(=O)c4ccccc4n(C)c3c2)cc1F	-	43.7	.	-	.	1.29
COc1ccc(OCC(=O)NNc2c3ccccc3nc3ccccc23)cc1	-	27.4	-	-	-	-
CC[C@H](NC(=O)/C=C/[C@H]1O[C@@H](n2cc(C)c(=O)[nH]c2=O)C[C@@H]1O)c1ccccc1	-	.	.	.	.	.
Nn1c(SCC(=O)NC2CCCCCC2)nnc1-c1ccco1	-	.	.	.	.	.
CCOC(=O)c1c(-c2ccccc2)c2cc(OC)ccc2n1CCCN(C)C	-	-	.	-	.	.
O=C(CC(=O)c1ccccc1)c1ccccc1	-	.	.	.	.	.
O=c1cc(O)c2ccc(O)cc2o1	-	-	-	-	-	.
CC(C)CN(Cc1c(O)ccc2ccccc12)CC(C)C	-	20.2	-	-	-	-
Clc1ccc(/C=C\c2nccc3c2[nH]c2ccccc23)cc1	-	27.9	-	-	-	8.61
COc1ccc(/C=C2\SC(=S)N(CC(=O)OCC(=O)Nc3ccc(C)cc3Cl)C2=O)cc1	-	18	-	-	-	-
CCCC(=O)NNc1c2ccccc2nc2ccccc12	-	20.8	-	-	-	-
COC(=O)[C@]12C[C@H](CC(=O)NCc3ccccc3)C(=O)N(CCc3ccc(OC)c(OC)c3)C1=C[C@H](C1CCCC1)O[C@@H]2C	-	.	.	.	.	.
C=CCOc1c(Br)cc(CNc2ccc(NC(=O)C(C)C)c(OC)c2)cc1OC	-	27	-	-	-	-
Cc1c(OCC(=O)NCc2ccncc2)ccc2c3c(c(=O)oc12)CCC3	-	17	.	-	.	-
SMILES	proKLK7 act	RanGTP-Impb inh	Runt-CBFb FRET	MEX-5 binding	Runt-SMMHC FRET	YIC counter
C=CCN1C(=O)/C(=C\c2ccc(OC(=O)c3ccco3)c(OC)c2)SC1=S	-	18.7	-	-	-	-
CCc1nn(CC(=O)NCCC(C)C)c(=O)c2cc3c(OC)cccc3n12	-	?	.	-	.	.
O=C(O)c1ccc(-n2cccc2/C=C2/SC(=O)N(CC(=O)N3CCCC3)C2=O)cc1	-	-	.	-	.	.
COc1ccc(OC)c(Nc2c3ccccc3nc3ccccc23)c1	-	32.5	.	-	.	-
CCN1C(=O)/C(=C2\SC(=S)N(NC(=O)c3cccnc3)C2=O)c2ccccc21	-	-	.	-	.	.
C[C@H](O)c1[nH]c2cc(F)ccc2c1[C@H](C)O	-	17.5	.	-	.	-

Screening data deposited in PubChem BioAssay by several laboratories.
